≈ marks a conversion by molar mass, not a printed value.
What was measured:
Format in all cases: functional
Mus musculus = test: In vivo effective dose against Pasteurella multocida infection in mouse
How it was run: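 Mice infected with P. multocida serotype 5A. Subcutaneous dosing 0.5 h post-infection at 5 to 80 mg/kg. ED50 calculated from the number of mice surviving four days after infection.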

Escherichia coli = test: Minimum inhibitory concentration against Escherichia coli
Pasteurella multocida = test: Minimum inhibitory concentration against Pasteurella multocida
How it was run: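 P. multocida strain 59A0067 (turkey origin), grown overnight on BHI plates; colonies in saline at OD625 0.09 (0.5 McFarland), diluted 1:100 in BHI broth. Two-fold serial dilutions in BHI microdilution, about 5×10⁵ cfu/mL final, 37 °C for 18 h. MIC is the lowest concentration with A600 ≤ 0.025.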

SMILES	MIC (Escherichia coli)	MIC (Pasteurella multocida)	ED50 (Mus musculus)
CC[C@H]1OC(=O)[C@H](C)[C@@H](O[C@H]2C[C@@](C)(OC)[C@](C)(O)[C@H](C)O2)[C@H](C)[C@@H](O[C@@H]2O[C@H](C)C[C@H](N(C)C)[C@H]2O)[C@](C)(O)C[C@@H](C)CN(C)[C@H](C)[C@@H](O)[C@]1(C)O	0.78 µg/mL (≈ 1.02 µM)	0.1 µg/mL (≈ 0.131 µM)	26 mg/kg
CC[C@H]1OC(=O)[C@H](C)[C@@H](O[C@H]2C[C@@](C)(OC)[C@](C)(O)[C@H](C)O2)[C@H](C)[C@@H](O[C@@H]2O[C@H](C)C[C@H](N(C)C)[C@H]2O)[C@](C)(O)C[C@@H](C)CN[C@H](C)[C@@H](O)[C@]1(C)O	0.78 µg/mL (≈ 1.04 µM)	< 0.1 µg/mL	28 mg/kg
CC[C@H]1OC(=O)[C@H](C)[C@@H](O[C@H]2C[C@@](C)(OC)[C@@](O)(CCCOC)[C@H](C)O2)[C@H](C)[C@@H](O[C@@H]2O[C@H](C)C[C@H](N(C)C)[C@H]2O)[C@](C)(O)C[C@@H](C)CN(C)[C@H](C)[C@@H](O)[C@]1(C)O	1.56 µg/mL (≈ 1.9 µM)	0.1 µg/mL (≈ 0.122 µM)	> 80 mg/kg
C=CC[C@@]1(O)[C@H](C)O[C@@H](O[C@H]2[C@H](C)[C@@H](O[C@@H]3O[C@H](C)C[C@H](N(C)C)[C@H]3O)[C@](C)(O)C[C@@H](C)CN[C@H](C)[C@@H](O)[C@](C)(O)[C@@H](CC)OC(=O)[C@@H]2C)C[C@@]1(C)OC	0.78 µg/mL (≈ 1.01 µM)	< 0.1 µg/mL	58 mg/kg
CC[C@H]1OC(=O)[C@H](C)[C@@H](O[C@H]2C[C@@](C)(OC)[C@@](O)(c3ccco3)[C@H](C)O2)[C@H](C)[C@@H](O[C@@H]2O[C@H](C)C[C@H](N(C)C)[C@H]2O)[C@](C)(O)C[C@@H](C)CN[C@H](C)[C@@H](O)[C@]1(C)O	1.56 µg/mL (≈ 1.95 µM)	0.2 µg/mL (≈ 0.25 µM)	72 mg/kg
CC[C@H]1OC(=O)[C@H](C)[C@@H](O[C@H]2C[C@@](C)(OC)[C@@](O)(c3cccs3)[C@H](C)O2)[C@H](C)[C@@H](O[C@@H]2O[C@H](C)C[C@H](N(C)C)[C@H]2O)[C@](C)(O)C[C@@H](C)CN[C@H](C)[C@@H](O)[C@]1(C)O	3.13 µg/mL (≈ 3.83 µM)	0.78 µg/mL (≈ 0.955 µM)	> 80 mg/kg
CC[C@H]1OC(=O)[C@H](C)[C@@H](O[C@H]2C[C@@](C)(OC)[C@@](O)(C#CCOC)[C@H](C)O2)[C@H](C)[C@@H](O[C@@H]2O[C@H](C)C[C@H](N(C)C)[C@H]2O)[C@](C)(O)C[C@@H](C)CN(C)[C@H](C)[C@@H](O)[C@]1(C)O	0.39 µg/mL (≈ 0.477 µM)	0.05 µg/mL (≈ 0.0612 µM)	29 mg/kg
CC[C@H]1OC(=O)[C@H](C)[C@@H](O[C@H]2C[C@@](C)(OC)[C@@](O)(C#CCN(C)C)[C@H](C)O2)[C@H](C)[C@@H](O[C@@H]2O[C@H](C)C[C@H](N(C)C)[C@H]2O)[C@](C)(O)C[C@@H](C)CN(C)[C@H](C)[C@@H](O)[C@]1(C)O	0.39 µg/mL (≈ 0.47 µM)	0.1 µg/mL (≈ 0.12 µM)	40 mg/kg
CC[C@H]1OC(=O)[C@H](C)[C@@H](O[C@H]2C[C@@](C)(OC)[C@@](O)(CC)[C@H](C)O2)[C@H](C)[C@@H](O[C@@H]2O[C@H](C)C[C@H](N(C)C)[C@H]2O)[C@](C)(O)C[C@@H](C)CN[C@H](C)[C@@H](O)[C@]1(C)O	1.56 µg/mL (≈ 2.04 µM)	0.2 µg/mL (≈ 0.262 µM)	61 mg/kg
C#C[C@@]1(O)[C@H](C)O[C@@H](O[C@H]2[C@H](C)[C@@H](O[C@@H]3O[C@H](C)C[C@H](N(C)C)[C@H]3O)[C@](C)(O)C[C@@H](C)CN[C@H](C)[C@@H](O)[C@](C)(O)[C@@H](CC)OC(=O)[C@@H]2C)C[C@@]1(C)OC	3.13 µg/mL (≈ 4.12 µM)	< 0.1 µg/mL	24 mg/kg

More lines, main results first:

MIC (Escherichia coli)	MIC (Pasteurella multocida)	SMILES	ED50 (Mus musculus)
1.56 µg/mL (≈ 2.09 µM)	< 0.1 µg/mL	CC[C@H]1OC(=O)[C@H](C)[C@@H](O[C@H]2C[C@@](C)(OC)[C@@]3(CO3)[C@H](C)O2)[C@H](C)[C@@H](O[C@@H]2O[C@H](C)C[C@H](N(C)C)[C@H]2O)[C@](C)(O)C[C@@H](C)CN[C@H](C)[C@@H](O)[C@]1(C)O	31 mg/kg
3.13 µg/mL (≈ 3.94 µM)	0.1 µg/mL (≈ 0.126 µM)	CC[C@H]1OC(=O)[C@H](C)[C@@H](O[C@H]2C[C@@](C)(OC)[C@@](O)(CSC)[C@H](C)O2)[C@H](C)[C@@H](O[C@@H]2O[C@H](C)C[C@H](N(C)C)[C@H]2O)[C@](C)(O)C[C@@H](C)CN[C@H](C)[C@@H](O)[C@]1(C)O	44 mg/kg
3.13 µg/mL (≈ 3.62 µM)	0.2 µg/mL (≈ 0.231 µM)	CC[C@H]1OC(=O)[C@H](C)[C@@H](O[C@H]2C[C@@](C)(OC)[C@@](O)(c3cc4ccccc4n3C)[C@H](C)O2)[C@H](C)[C@@H](O[C@@H]2O[C@H](C)C[C@H](N(C)C)[C@H]2O)[C@](C)(O)C[C@@H](C)CN[C@H](C)[C@@H](O)[C@]1(C)O	> 40 mg/kg
0.78 µg/mL (≈ 0.966 µM)	0.2 µg/mL (≈ 0.248 µM)	CC[C@H]1OC(=O)[C@H](C)[C@@H](O[C@H]2C[C@@](C)(OC)[C@@](O)(CCCOC)[C@H](C)O2)[C@H](C)[C@@H](O[C@@H]2O[C@H](C)C[C@H](N(C)C)[C@H]2O)[C@](C)(O)C[C@@H](C)CN[C@H](C)[C@@H](O)[C@]1(C)O	49 mg/kg
1.56 µg/mL (≈ 1.98 µM)	0.2 µg/mL (≈ 0.254 µM)	CC#C[C@@]1(O)[C@H](C)O[C@@H](O[C@H]2[C@H](C)[C@@H](O[C@@H]3O[C@H](C)C[C@H](N(C)C)[C@H]3O)[C@](C)(O)C[C@@H](C)CN(C)[C@H](C)[C@@H](O)[C@](C)(O)[C@@H](CC)OC(=O)[C@@H]2C)C[C@@]1(C)OC	42 mg/kg
1.56 µg/mL (≈ 2.02 µM)	0.2 µg/mL (≈ 0.259 µM)	CC#C[C@@]1(O)[C@H](C)O[C@@H](O[C@H]2[C@H](C)[C@@H](O[C@@H]3O[C@H](C)C[C@H](N(C)C)[C@H]3O)[C@](C)(O)C[C@@H](C)CN[C@H](C)[C@@H](O)[C@](C)(O)[C@@H](CC)OC(=O)[C@@H]2C)C[C@@]1(C)OC	21 mg/kg
1.56 µg/mL (≈ 1.91 µM)	0.2 µg/mL (≈ 0.245 µM)	CC[C@H]1OC(=O)[C@H](C)[C@@H](O[C@H]2C[C@@](C)(OC)[C@@](O)(C#CCN(C)C)[C@H](C)O2)[C@H](C)[C@@H](O[C@@H]2O[C@H](C)C[C@H](N(C)C)[C@H]2O)[C@](C)(O)C[C@@H](C)CN[C@H](C)[C@@H](O)[C@]1(C)O	22 mg/kg
3.13 µg/mL (≈ 3.9 µM)	0.2 µg/mL (≈ 0.249 µM)	CC[C@H]1OC(=O)[C@H](C)[C@@H](O[C@H]2C[C@@](C)(OC)[C@@](O)(C#CCOC)[C@H](C)O2)[C@H](C)[C@@H](O[C@@H]2O[C@H](C)C[C@H](N(C)C)[C@H]2O)[C@](C)(O)C[C@@H](C)CN[C@H](C)[C@@H](O)[C@]1(C)O	20 mg/kg

From ChEMBL document CHEMBL1136530, “Synthesis, stereochemical assignment and biological activity of a novel series of C-4" modified aza-macrolides” (2003)
